From article PMC7857643 (ACS chemical biology, 2016)
Where a chain is given by its changes, count along the chain named. Where “and” joins values, the source holds several entries; their conditions need not be identical. Equal values may be shown once.

Key:
[1] = biological target: T1, mTDP2 WT (Mus musculus, UniProt Q9JJX7); experiment: Recombinant TDP2 assay, mouse TDP2 wild type; type: biochemical
T1 sequence (Q9JJX7 1-370): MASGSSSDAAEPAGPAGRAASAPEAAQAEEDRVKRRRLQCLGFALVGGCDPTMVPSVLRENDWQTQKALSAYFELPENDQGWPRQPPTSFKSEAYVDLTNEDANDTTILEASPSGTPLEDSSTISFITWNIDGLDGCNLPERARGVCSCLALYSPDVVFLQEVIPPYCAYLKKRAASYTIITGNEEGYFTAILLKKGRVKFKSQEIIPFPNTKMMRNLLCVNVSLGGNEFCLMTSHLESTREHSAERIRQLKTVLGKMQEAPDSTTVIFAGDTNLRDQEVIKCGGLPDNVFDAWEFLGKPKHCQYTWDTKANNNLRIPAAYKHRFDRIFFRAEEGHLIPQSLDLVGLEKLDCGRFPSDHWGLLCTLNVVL

[2] = biological target: T2, mTDP2 5M (Q278R, I281T, K282R, P318T, Y321C) (Mus musculus, UniProt Q9JJX7, I281T/K282R/P318T/Q278R/Y321C); experiment: Recombinant TDP2 assay, mouse TDP2 5M mutant; type: biochemical
T2 sequence (Q9JJX7 1-370 Q278R/I281T/K282R/P318T/Y321C): T1 sequence (Q9JJX7 1-370) with Q278R, I281T, K282R, P318T, Y321C

[3] = biological target: T3, mTDP2 8M (5M + E242G, S244A, R316G) (Mus musculus, UniProt Q9JJX7, E242G/I281T/K282R/P318T/Q278R/R316G/S244A/Y321C); experiment: Recombinant TDP2 assay, mouse TDP2 8M mutant; type: biochemical; details: IC50 mTDP2 8M, mouse TDP2 with eight human mutations
T3 sequence (Q9JJX7 1-370 E242G/S244A/Q278R/I281T/K282R/R316G/P318T/Y321C): T1 sequence (Q9JJX7 1-370) with E242G, S244A, Q278R, I281T, K282R, R316G, P318T, Y321C

[4] = biological target: T4, mTDP2 9M (8M + H323L) (Mus musculus, UniProt Q9JJX7, E242G/H323L/I281T/K282R/P318T/Q278R/R316G/S244A/Y321C); experiment: biochemical
T4 sequence (Q9JJX7 1-370 E242G/S244A/Q278R/I281T/K282R/R316G/P318T/Y321C/H323L): T1 sequence (Q9JJX7 1-370) with E242G, S244A, Q278R, I281T, K282R, R316G, P318T, Y321C, H323L

[5] = biological target: T5, recombinant human TDP2 (Homo sapiens, UniProt O95551); experiment: Kinetics experiments; type: biochemical
T5 sequence (O95551 1-362): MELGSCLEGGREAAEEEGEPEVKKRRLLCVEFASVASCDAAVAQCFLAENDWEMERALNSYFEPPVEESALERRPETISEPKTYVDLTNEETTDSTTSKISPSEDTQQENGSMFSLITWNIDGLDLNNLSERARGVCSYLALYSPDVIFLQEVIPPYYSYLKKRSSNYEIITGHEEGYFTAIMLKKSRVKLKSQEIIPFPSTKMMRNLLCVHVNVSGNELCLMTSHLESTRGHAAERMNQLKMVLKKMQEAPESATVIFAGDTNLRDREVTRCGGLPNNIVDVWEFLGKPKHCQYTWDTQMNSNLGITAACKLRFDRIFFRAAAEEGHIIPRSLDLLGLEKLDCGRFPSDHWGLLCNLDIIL
In short: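 Recombinant TDP2 at 10 pM was incubated at RT with 5, 10, 20 or 800 nM unlabeled TY19 substrate, spiked with 1 nM 32P-labeled TY19, with 0, 30, 50 or 150 nM test compound. Time-course reactions were resolved on 16% denaturing PAGE. Initial velocities from linear fits went into a Lineweaver–Burk plot.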

[6] = system: zebrafish TDP2 (zTDP2); experiment: Recombinant TDP2 assay, zebrafish TDP2; type: biochemical, D. rerio; details: full-length zebrafish TDP2
[7] = system: C. elegans TDP2 (cTDP2); experiment: Recombinant TDP2 assay, C. elegans TDP2; type: biochemical; details: full-length C. elegans TDP2
[8] = biological target: T6, human cellular TDP2 in HT29 whole cell extracts (Homo sapiens, UniProt O95551); experiment: TDP2 assay with whole cell extracts from HT29 cells; type: biochemical; details: Supporting Information Figure 1
T6 sequence (O95551 1-362): T5 sequence (O95551 1-362)
In short: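 1 × 10^7 human cells were lysed 15 min on ice and spun at 12,000g for 10 min; protein was measured and extracts were stored at −80 °C. Extract at 10–20 μg/mL (30–40% cleavage) was incubated with 1 nM 32P-labeled 5′-phosphotyrosyl 18-mer DNA and test compound for 15 min at RT in pH 7.5 Tris/KCl/MgCl2 buffer. Products were run on 16% denaturing PAGE and quantified by densitometry.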

[9] = biological target: native endogenous avian TDP2 in DT40 whole cell extracts (Gallus gallus, UniProt F1NW29); experiment: TDP2 assay with DT40 whole cell extracts; type: biochemical, chicken; details: Supporting Information Figure 1
Chain of native endogenous avian TDP2 in DT40 whole cell extracts (F1NW29 whole entry): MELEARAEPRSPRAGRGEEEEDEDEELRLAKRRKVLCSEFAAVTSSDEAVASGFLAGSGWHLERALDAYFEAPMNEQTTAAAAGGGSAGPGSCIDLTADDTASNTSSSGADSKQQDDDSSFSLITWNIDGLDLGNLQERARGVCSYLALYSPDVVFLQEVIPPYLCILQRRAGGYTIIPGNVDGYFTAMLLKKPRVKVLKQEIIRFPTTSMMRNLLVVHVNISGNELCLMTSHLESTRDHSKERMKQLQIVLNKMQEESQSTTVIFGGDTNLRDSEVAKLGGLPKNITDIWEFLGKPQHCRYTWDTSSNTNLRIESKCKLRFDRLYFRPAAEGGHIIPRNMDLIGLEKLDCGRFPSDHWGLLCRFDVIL

[10] = system: DU145 prostate cancer cells; experiment: Cell viability / drug combination with etoposide in DU145 cells; type: cell-based, human
[11] = system: DT40 avian lymphoblastoid cells; experiment: Drug combination with etoposide in DT40 cells; type: cell-based, chicken
[12] = system: TK6 human lymphoblastoid cells (TK6 WT); experiment: Drug combination with etoposide in TK6 cells; type: cell-based; details: increasing concentrations of ETP
In short: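 TK6 wild-type lymphoblastoid cells seeded at 10,000 cells/well and exposed continuously to the test compound combined with increasing etoposide concentrations for 72 h, in triplicate. ATPlite luminescence read at 72 h after 5 min incubation. Viability was expressed as a percentage of the ATP level in untreated cells.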

[13] = system: TK6 TDP2 KO cells; experiment: Drug combination with etoposide in TK6 TDP2 KO cells; type: cell-based, human
[14] = system: DT40 hTDP2 cells; experiment: Drug combination in TDP2 knockout DT40 cells complemented with human TDP2; type: cell-based, chicken
In short: (§1)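 DT40 cells (TDP2-knockout, with or without human TDP2 complementation) seeded at 200 cells/well and exposed continuously to the test compound plus etoposide (or camptothecin) across concentration ranges for 72 h, in triplicate. Viability read at 72 h by ATPlite luminescence after 5 min. Viability was the ATP level of treated cells over untreated cells × 100.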

[15] = system: DT40 TDP2 KO cells; experiment: Drug combination with etoposide in DT40 TDP2 KO cells; type: cell-based, chicken
In short: as §1

[16] = biological target: T7, recombinant human TDP2 (REC hTDP2) (Homo sapiens, UniProt O95551); experiment: Recombinant TDP2 assay; type: biochemical
T7 sequence (O95551 1-362): T5 sequence (O95551 1-362)

N#Cc1ccc2cc3c(=O)[nH]c(=O)nc-3n(-c3cccc(-c4nnn[nH]4)c3)c2c1 [Compound 1, 2,4-Dioxo-10-[3-(1H-tetrazol-5-yl)phenyl]pyrimido[4,5-b]-quinoline-8-carbonitrile]
IC50 [1]: > 111000 nM
IC50 [2]: 1200 ± 100 nM
IC50 [3]: 710 nM and 580 nM
IC50 [4]: 29 ± 10 nM
kcat ([5]; 30 nM of 1): 2.75 s⁻¹
kcat ([5]; 50 nM of 1): 2.71 s⁻¹
kcat ([5]; 150 nM of 1): 3.03 s⁻¹
mode of inhibition of hTDP2 ([5]; Lineweaver double-reciprocal plot): competitive inhibitor
resistance of zTDP2 to the drug [6]: at least 3 orders of magnitude
resistance of cTDP2 to the drug [7]: at least 3 orders of magnitude
activity against human cellular TDP2 in HT29 whole cell extracts [8]: confirmed
activity against native endogenous avian TDP2 in DT40 whole cell extracts [9]: active
synergy with ETP [10]: synergistic effect
combination effect with ETP ([10]; 5 μM ETP): supra-additive effect
cells killed in combination with ETP ([10]; 1 in combination with 1 μM of ETP): over 90%
cytotoxicity by itself ([10]; up to 50 μM, 72 h): not cytotoxic
synergy with ETP [11]: showed synergy
combination effect with ETP [12]: supra-additive effect
synergy with ETP [13]: synergy was not observed
synergy with camptothecin ([14]; ETP replaced by camptothecin, Supporting Information Figure 4): not observed
synergy with ETP ([14]; increasing concentrations of ETP): synergistic effect
synergy with ETP [15]: synergy was greatly reduced

N#Cc1ccc2cc3c(=O)[nH]c(=O)nc-3n(-c3ccccc3)c2c1 [Compound 3, 2,4-Dioxo-10-phenyl-pyrimido[4,5-b]quinoline-8-carbonitrile]
synergy with ETP [10]: synergistic effect

O=c1nc2n(-c3ccc(O)cc3)c3cc(Cl)ccc3cc-2c(=O)[nH]1 [Compound 4, 8-Chloro-10-(4-hydroxyphenyl)pyrimido[4,5-b]quinoline-2,4-dione]
decrease of potency against hTDP2 ([16]; 4 relative to 2 (cyano replaced by chloro)): 27 fold

O=c1nc2n(-c3ccccc3)c3ccccc3cc-2c(=O)[nH]1 [Compound 5, 10-Phenylpyrimido[4,5-b]quinoline-2,4(3H,10H)-dione]
additional loss of potency against hTDP2 ([16]; 5 relative to 4 (chloro removed)): 18 fold

COc1cc([C@@H]2c3cc4c(cc3[C@@H](O[C@@H]3O[C@@H]5CO[C@@H](C)O[C@H]5[C@H](O)[C@H]3O)[C@H]3COC(=O)[C@H]23)OCO4)cc(OC)c1O [ETP, etoposide, reference compound]
cells killed by ETP by itself ([10]; 1 μM ETP alone): around 50%
